How the values were obtained:
Assay type in all cases: functional
Fusarium graminearum = experiment: Fungicidal activity against Fusarium graminearum at 50 ug/ml by growth inhibition method; conditions: read-out: GI
Method in brief: (§1)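 Mycelial growth inhibition on potato dextrose agar. The panel covered Alternaria solani, Botrytis cinerea, Cercospora arachidicola, C. beticola, Colletotrichum lagenarium, Fusarium oxysporum, Gibberella zeae, Puccinia triticina, Phytophthora infestans, Physalospora piricola, Pellicularia sasakii and Rhizoctonia solani.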

Thanatephorus cucumeris = experiment: Fungicidal activity against Thanatephorus cucumeris at 50 ug/ml by growth inhibition method; conditions: read-out: GI; method in brief: as §1
Alternaria solani = experiment: Fungicidal activity against Alternaria solani at 50 ug/ml by growth inhibition method; conditions: read-out: GI; method in brief: as §1
Fusarium oxysporum = experiment: Fungicidal activity against Fusarium oxysporum at 50 ug/ml by growth inhibition method; conditions: read-out: GI; method in brief: as §1
Tobacco mosaic virus [1] = experiment: In vitro antiviral activity against Tobacco mosaic virus (TMV) infected tobacco leaves at 500 ug/ml
Colletotrichum lagenaria = experiment: Fungicidal activity against Colletotrichum lagenaria at 50 ug/ml by growth inhibition method; conditions: read-out: GI; method in brief: as §1
[2] = tested on: Botryosphaeria berengeriana; experiment: Fungicidal activity against Botryosphaeria berengeriana at 50 ug/ml by growth inhibition method; conditions: read-out: GI; method in brief: as §1
Phytophthora infestans = experiment: Fungicidal activity against Phytophthora infestans at 50 ug/ml by growth inhibition method; conditions: read-out: GI; method in brief: as §1
Mycosphaerella arachidis = experiment: Fungicidal activity against Mycosphaerella arachidis at 50 ug/ml by growth inhibition method; conditions: read-out: GI; method in brief: as §1
Tobacco mosaic virus [3] = experiment: In vitro antiviral activity against Tobacco mosaic virus (TMV) infected tobacco leaves at 100 ug/ml
Cercospora beticola = experiment: Fungicidal activity against Cercospora beticola at 50 ug/ml by growth inhibition method; conditions: read-out: GI; method in brief: as §1
Botrytis cinerea = experiment: Fungicidal activity against Botryotinia fuckeliana at 50 ug/ml by growth inhibition method; conditions: read-out: GI; method in brief: as §1
Rhizoctonia solani = experiment: Fungicidal activity against Rhizoctonia solani at 50 ug/ml by growth inhibition method; conditions: read-out: GI; method in brief: as §1
Puccinia triticina = experiment: Fungicidal activity against Puccinia triticina at 50 ug/ml by growth inhibition method; conditions: read-out: GI; method in brief: as §1

Structure (SMILES) | inhibition of growth at 50 µg/mL (Fusarium graminearum) [%] | inhibition of growth at 50 µg/mL (Thanatephorus cucumeris) [%] | inhibition of growth at 50 µg/mL (Alternaria solani) [%] | inhibition of growth at 50 µg/mL (Fusarium oxysporum) [%] | inhibition at 500 µg/mL (Tobacco mosaic virus [1]) [%] | inhibition of growth at 50 µg/mL (Colletotrichum lagenaria) [%] | inhibition of growth at 50 µg/mL [2] [%] | inhibition of growth at 50 µg/mL (Phytophthora infestans) [%] | inhibition of growth at 50 µg/mL (Mycosphaerella arachidis) [%] | inhibition at 100 µg/mL (Tobacco mosaic virus [3]) [%] | inhibition of growth at 50 µg/mL (Cercospora beticola) [%] | inhibition of growth at 50 µg/mL (Botrytis cinerea) [%] | inhibition of growth at 50 µg/mL (Rhizoctonia solani) [%] | inhibition of growth at 50 µg/mL (Puccinia triticina) [%]
Cc1ccc(N(C(=O)c2nnsc2C)C(C(=O)NC(C)C)c2ccccc2[N+](=O)[O-])cc1Cl (centres undefined) | 12 | 31 | 26 | 14 | 59 | 10 | 39 | 24 | 5 | 19 | 8 | 60 | – | –
Cc1ccc(N(C(=O)c2nnsc2C)C(C(=O)NC(C)C)c2cccc(F)c2)cc1F (centres undefined) | 5 | 0 | 44 | – | 30 | 57 | 0 | 19 | 27 | 50 | 25 | – | 43 | 0
Cc1ccc(N(C(=O)c2nnsc2C)C(C(=O)NC(C)C)c2ccc(C(F)(F)F)cc2)cc1F (centres undefined) | 0 | 11 | 0 | – | 45 | 0 | 0 | 25 | 0 | 14 | 25 | – | 15 | 0
Cc1ccc(N(C(=O)c2nnsc2C)C(C(=O)NC(C)C)c2cccc(C(F)(F)F)c2)cc1F (centres undefined) | 36 | 4 | 0 | – | 51 | 14 | 8 | 0 | 27 | 19 | 25 | – | 22 | 14
Cc1ccc(C(C(=O)NC(C)C)N(C(=O)c2nnsc2C)c2ccc(C)c(F)c2)cc1 (centres undefined) | 0 | 11 | 31 | – | 31 | 29 | 0 | 13 | 45 | 7 | 25 | – | 37 | 14
Cc1ccc(N(C(=O)c2nnsc2C)C(C(=O)NC(C)C)c2cccc(O)c2)cc1Cl (centres undefined) | 15 | 59 | 33 | 30 | 24 | 13 | 45 | 30 | 14 | 13 | 23 | 73 | – | –
Cc1ccc(N(C(=O)c2nnsc2C)C(C(=O)NC(C)C)c2ccccc2O)cc1Cl (centres undefined) | 18 | 47 | 38 | 18 | 23 | 7 | 39 | 24 | 9 | 18 | 0 | 75 | – | –
Cc1ccc(N(C(=O)c2nnsc2C)C(C(=O)NC(C)C)c2ccccc2)cc1F (centres undefined) | 27 | 0 | 13 | – | 15 | 14 | 0 | 38 | 9 | 5 | 0 | – | 2 | 0
Cc1ccc(N(C(=O)c2nnsc2C)C(C(=O)NC(C)C)c2cccc([N+](=O)[O-])c2)cc1F (centres undefined) | 45 | 0 | 13 | – | 14 | 29 | 0 | 13 | 27 | 4 | 25 | – | 15 | 14
Cc1ccc(N(C(=O)c2nnsc2C)C(C(=O)NC(C)C)c2ccccc2[N+](=O)[O-])cc1F (centres undefined) | 27 | 39 | 0 | – | 24 | 14 | 19 | 0 | 0 | 11 | 25 | – | 2 | 0
Cc1ccc(N(C(=O)c2nnsc2C)C(C(=O)NC(C)C)c2ccc(Cl)cc2)cc1F (centres undefined) | 0 | 28 | 38 | – | 12 | 14 | 0 | 38 | 0 | 20 | 13 | – | 15 | 0
Cc1ccc(N(C(=O)c2nnsc2C)C(C(=O)NC(C)C)c2cccc(Cl)c2)cc1F (centres undefined) | 0 | 4 | 0 | – | 66 | 0 | 0 | 0 | 0 | 32 | 13 | – | 22 | 0
Cc1ccc(N(C(=O)c2nnsc2C)C(C(=O)NC(C)C)c2ccccc2Cl)cc1F (centres undefined) | 0 | 0 | 0 | – | 17 | 14 | 0 | 25 | 0 | 23 | 0 | – | 0 | 0
Cc1ccc(N(C(=O)c2nnsc2C)C(C(=O)NC(C)C)c2ccc(F)cc2)cc1F (centres undefined) | 27 | 0 | 0 | – | 51 | 0 | 0 | 0 | 0 | 18 | 25 | – | 22 | 0
Cc1ccc(N(C(=O)c2nnsc2C)C(C(=O)NC(C)C)c2cccc([N+](=O)[O-])c2)cc1Cl (centres undefined) | 33 | 52 | 33 | 12 | 34 | 10 | 45 | 26 | 9 | 28 | 46 | 78 | – | –
Cc1ccc(N(C(=O)c2nnsc2C)C(C(=O)NC(C)C)c2cccc(F)c2)cc1Cl (centres undefined) | 23 | 69 | 42 | 19 | 18 | 10 | 38 | 18 | 21 | 34 | 33 | 78 | – | –
Cc1ccc(N(C(=O)c2nnsc2C)C(C(=O)NC(C)C)c2ccccc2F)cc1Cl (centres undefined) | 37 | 67 | 40 | 21 | 34 | 10 | 33 | 15 | 21 | 32 | 25 | 73 | – | –

— ChEMBL document CHEMBL3044755, “5-Methyl-1,2,3-thiadiazoles synthesized via ugi reaction and their fungicidal and antiviral activities” (J Agric Food Chem, 2010)
